Usually EC50 stands for the concentration giving half of the maximal effect. The CC50 is the concentration that lowers cell viability or growth by half. Lower therefore signals harm at low concentration.

Here are results for 5 compounds from ChEMBL document CHEMBL3351900, “Conjugation of a nonspecific antiviral sapogenin with a specific HIV fusion inhibitor: a promising strategy for discovering new antiviral therapeutics” (J Med Chem, 2014).

Peptide text beside a SMILES is read from it. * marks the point of attachment. X3 = C=C(C)[C@@H]1CC[C@]2(C(=O)O)CC[C@]3(C)[C@H](CC[C@@H]4[C@@]5(C)CC[C@H](OC(=O)CCc6cn(CC(=O)*)nn6)C(C)(C)[C@@H]5CC[C@]43C)[C@@H]12; X8 = C[C@H]1[C@H](C)CC[C@]2(C(=O)O)CC[C@]3(C)C(=CC[C@@H]4[C@@]5(C)CC[C@H](OC(=O)CCc6cn(CC(=O)*)nn6)C(C)(C)[C@@H]5CC[C@]43C)[C@H]12; X7 = C[C@H]1[C@H](C)CC[C@]2(C(=O)OCc3cn(CC(=O)*)nn3)CC[C@]3(C)C(=CC[C@@H]4[C@@]5(C)CC[C@H](O)C(C)(C)[C@@H]5CC[C@]43C)[C@H]12; X6 = CC1(C)CC[C@]2(C(=O)O)CC[C@]3(C)C(=CC[C@@H]4[C@@]5(C)CC[C@H](OC(=O)CCc6cn(CC(=O)*)nn6)C(C)(C)[C@@H]5CC[C@]43C)[C@@H]2C1; X10 = CC1(C)CC[C@]2(C(=O)OCc3cn(CC(=O)*)nn3)CC[C@]3(C)C(=CC[C@@H]4[C@@]5(C)CC[C@H](O)C(C)(C)[C@@H]5CC[C@]43C)[C@@H]2C1; βAla = NCCC(=O)O Bounds are passed on as bounds.

Data set [1] deals with GP41 (Human immunodeficiency virus 1) (UniProt Q76270). Put plainly: Ratio of EC50 for HIV1 gp41-induced cell-cell fusion between viral envelope expressing human HL2/3 cells to CD4/CCR5 receptor expressing TZM-bl cells with wash out to EC50 for HIV1 gp41-induced cell-cell fusion between viral envelope expressing human HL2/3 cells to CD4/CCR5 receptor expressing TZM-bl cells. Format: cell-based. Put shortly:
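Peptides preincubated with TZM-bl cells at 37 °C for 1 h, with or without washing away unbound peptide. EC50 compared between washed and unwashed cells, giving the n-fold change. Triplicates, mean ± SD.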

The test system of data set [2] is Human immunodeficiency virus 1. Briefly: Antiviral activity against HIV1 3B infected in human MT2 cells assessed as inhibition of viral p24 antigen production by ELISA. In kind it is functional, organism-based. The settings on record: Human immunodeficiency virus 1, 3B. In outline:
(§1)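 MT-2 cells (1 × 10⁴) infected with 100 TCID₅₀ virus with or without peptides at graded concentrations. Culture supernatants collected on day 4 postinfection; p24 antigen quantified by ELISA. Percent inhibition and EC₅₀ calculated; tested in triplicate, mean ± standard deviation.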
On the technique in general: ELISA stands for enzyme-linked immunosorbent assay.

Data set [3] can be described thus: Selectivity index, ratio of CC50 for human MT2 cells to EC50 for HIV1 3B infected in human MT2 cells. In kind it is toxicity, cell-based. The settings on record: read-out: Ratio CC50/EC50.
A short description of data set [4]: Cytotoxicity against human MT2 cells after 4 days by XTT assay. Format: cell-based. Put shortly: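 MT-2 cells (5 × 10⁵/mL) mixed with equal volumes of graded conjugate concentrations and held at 37 °C for 4 days. XTT (1 mg/mL) with 0.02 μM phenazine methosulfate added for 4 h, then A450 read. CC50 calculated from the dose–response.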
Background: Tetrazolium assays rely on reduction of a dye to a coloured formazan, in cell work by metabolically active cells.

For data set [5], the system named is Human immunodeficiency virus 1. Put plainly: Antiviral activity against HIV1 BaL infected in human […] cells assessed as inhibition of viral replication. Format: functional, organism-based. The settings on record: Human immunodeficiency virus 1, BaL. In outline: as §1

Take `C=C(C)[C@@H]1CC[C@]2(C(=O)O)CC[C@]3(C)[C@H](CC[C@@H]4[C@@]5(C)CC[C@H](OC(=O)CCc6cn(CC(=O)NCCC(=O)N[C@@H](CC(N)=O)C(=O)N[C@@H](CC(N)=O)C(=O)N[C@@H](Cc7ccc(O)cc7)C(=O)N[C@H](C(=O)N[C@@H](CO)C(=O)N[C@@H](CC(C)C)C(=O)N[C@H](C(=O)N[C@@H](Cc7cnc[nH]7)C(=O)N[C@@H](CO)C(=O)N[C@@H](CC(C)C)C(=O)N[C@H](C(=O)N[C@@H](CCC(=O)O)C(=O)N[C@@H](CCC(=O)O)C(=O)N[C@@H](CO)C(=O)N[C@@H](CCC(N)=O)C(=O)N[C@@H](CC(N)=O)C(=O)N[C@@H](CCC(N)=O)C(=O)N[C@@H](CCC(N)=O)C(=O)N[C@@H](CCC(=O)O)C(=O)N[C@@H](CCCCN)C(=O)N[C@@H](CC(N)=O)C(=O)N[C@@H](CCC(=O)O)C(=O)N[C@@H](CCC(N)=O)C(=O)N[C@@H](CCC(=O)O)C(=O)N[C@@H](CC(C)C)C(=O)N[C@@H](CC(C)C)C(N)=O)[C@@H](C)CC)[C@@H](C)CC)[C@@H](C)O)nn6)C(C)(C)[C@@H]5CC[C@]43C)[C@@H]12` ({X3-βAla}-NNYTSLIHSLIEESQNQQEKNEQELL-NH2): the Ratio EC50 in data set [1] is more than 85. The EC50 in data set [2] stood at 0.133 µM; in data set [5], 0.098 µM. Also, in data set [3], the selectivity ratio was more than 187. The same compound had a 50% cytotoxic concentration (CC50) at 96 h in data set [4] of more than 25 µM.

As for `CC[C@H](C)[C@H](NC(=O)[C@H](CC(C)C)NC(=O)[C@H](CO)NC(=O)[C@H](Cc1cnc[nH]1)NC(=O)[C@@H](NC(=O)[C@H](CC(C)C)NC(=O)[C@H](CO)NC(=O)[C@@H](NC(=O)[C@H](Cc1ccc(O)cc1)NC(=O)[C@H](CC(N)=O)NC(=O)[C@H](CC(N)=O)NC(=O)CCNC(=O)Cn1cc(CCC(=O)O[C@H]2CC[C@]3(C)[C@H]4CC=C5[C@@H]6CC(C)(C)CC[C@]6(C(=O)O)CC[C@@]5(C)[C@]4(C)CC[C@H]3C2(C)C)nn1)[C@@H](C)O)[C@@H](C)CC)C(=O)N[C@@H](CCC(=O)O)C(=O)N[C@@H](CCC(=O)O)C(=O)N[C@@H](CO)C(=O)N[C@@H](CCC(N)=O)C(=O)N[C@@H](CC(N)=O)C(=O)N[C@@H](CCC(N)=O)C(=O)N[C@@H](CCC(N)=O)C(=O)N[C@@H](CCC(=O)O)C(=O)N[C@@H](CCCCN)C(=O)N[C@@H](CC(N)=O)C(=O)N[C@@H](CCC(=O)O)C(=O)N[C@@H](CCC(N)=O)C(=O)N[C@@H](CCC(=O)O)C(=O)N[C@@H](CC(C)C)C(=O)N[C@@H](CC(C)C)C(N)=O` ({X6-βAla}-NNYTSLIHSLIEESQNQQEKNEQELL-NH2), the concentration for a half-maximal effect (EC50) stood at 0.094 µM in data set [2] and 0.15 µM in data set [5]. Further, in data set [3], the selectivity ratio is more than 266. Moreover, the CC50 at 96 h in data set [4] is more than 25 µM.

Regarding `CC[C@H](C)[C@H](NC(=O)[C@H](CC(C)C)NC(=O)[C@H](CO)NC(=O)[C@H](Cc1cnc[nH]1)NC(=O)[C@@H](NC(=O)[C@H](CC(C)C)NC(=O)[C@H](CO)NC(=O)[C@@H](NC(=O)[C@H](Cc1ccc(O)cc1)NC(=O)[C@H](CC(N)=O)NC(=O)[C@H](CC(N)=O)NC(=O)CCNC(=O)Cn1cc(COC(=O)[C@]23CC[C@@H](C)[C@H](C)[C@H]2C2=CC[C@@H]4[C@@]5(C)CC[C@H](O)C(C)(C)[C@@H]5CC[C@@]4(C)[C@]2(C)CC3)nn1)[C@@H](C)O)[C@@H](C)CC)C(=O)N[C@@H](CCC(=O)O)C(=O)N[C@@H](CCC(=O)O)C(=O)N[C@@H](CO)C(=O)N[C@@H](CCC(N)=O)C(=O)N[C@@H](CC(N)=O)C(=O)N[C@@H](CCC(N)=O)C(=O)N[C@@H](CCC(N)=O)C(=O)N[C@@H](CCC(=O)O)C(=O)N[C@@H](CCCCN)C(=O)N[C@@H](CC(N)=O)C(=O)N[C@@H](CCC(=O)O)C(=O)N[C@@H](CCC(N)=O)C(=O)N[C@@H](CCC(=O)O)C(=O)N[C@@H](CC(C)C)C(=O)N[C@@H](CC(C)C)C(N)=O` ({X7-βAla}-NNYTSLIHSLIEESQNQQEKNEQELL-NH2), the concentration for a half-maximal effect (EC50) in data set [2] is 0.565 µM; in data set [5], 0.288 µM. Moreover, the selectivity ratio in data set [3] was more than 44. Moreover, in data set [4], the CC50 at 96 h was more than 25 µM.

Consider `CC[C@H](C)[C@H](NC(=O)[C@H](CC(C)C)NC(=O)[C@H](CO)NC(=O)[C@H](Cc1cnc[nH]1)NC(=O)[C@@H](NC(=O)[C@H](CC(C)C)NC(=O)[C@H](CO)NC(=O)[C@@H](NC(=O)[C@H](Cc1ccc(O)cc1)NC(=O)[C@H](CC(N)=O)NC(=O)[C@H](CC(N)=O)NC(=O)CCNC(=O)Cn1cc(CCC(=O)O[C@H]2CC[C@]3(C)[C@H]4CC=C5[C@@H]6[C@@H](C)[C@H](C)CC[C@]6(C(=O)O)CC[C@@]5(C)[C@]4(C)CC[C@H]3C2(C)C)nn1)[C@@H](C)O)[C@@H](C)CC)C(=O)N[C@@H](CCC(=O)O)C(=O)N[C@@H](CCC(=O)O)C(=O)N[C@@H](CO)C(=O)N[C@@H](CCC(N)=O)C(=O)N[C@@H](CC(N)=O)C(=O)N[C@@H](CCC(N)=O)C(=O)N[C@@H](CCC(N)=O)C(=O)N[C@@H](CCC(=O)O)C(=O)N[C@@H](CCCCN)C(=O)N[C@@H](CC(N)=O)C(=O)N[C@@H](CCC(=O)O)C(=O)N[C@@H](CCC(N)=O)C(=O)N[C@@H](CCC(=O)O)C(=O)N[C@@H](CC(C)C)C(=O)N[C@@H](CC(C)C)C(N)=O` ({X8-βAla}-NNYTSLIHSLIEESQNQQEKNEQELL-NH2), for which the EC50 in data set [2] was found to be 0.387 µM; in data set [5] it was 0.113 µM. Further, in data set [3], the selectivity ratio is more than 64. The CC50 at 96 h in data set [4] was more than 25 µM.

Consider `CC[C@H](C)[C@H](NC(=O)[C@H](CC(C)C)NC(=O)[C@H](CO)NC(=O)[C@H](Cc1cnc[nH]1)NC(=O)[C@@H](NC(=O)[C@H](CC(C)C)NC(=O)[C@H](CO)NC(=O)[C@@H](NC(=O)[C@H](Cc1ccc(O)cc1)NC(=O)[C@H](CC(N)=O)NC(=O)[C@H](CC(N)=O)NC(=O)CCNC(=O)Cn1cc(COC(=O)[C@]23CCC(C)(C)C[C@H]2C2=CC[C@@H]4[C@@]5(C)CC[C@H](O)C(C)(C)[C@@H]5CC[C@@]4(C)[C@]2(C)CC3)nn1)[C@@H](C)O)[C@@H](C)CC)C(=O)N[C@@H](CCC(=O)O)C(=O)N[C@@H](CCC(=O)O)C(=O)N[C@@H](CO)C(=O)N[C@@H](CCC(N)=O)C(=O)N[C@@H](CC(N)=O)C(=O)N[C@@H](CCC(N)=O)C(=O)N[C@@H](CCC(N)=O)C(=O)N[C@@H](CCC(=O)O)C(=O)N[C@@H](CCCCN)C(=O)N[C@@H](CC(N)=O)C(=O)N[C@@H](CCC(=O)O)C(=O)N[C@@H](CCC(N)=O)C(=O)N[C@@H](CCC(=O)O)C(=O)N[C@@H](CC(C)C)C(=O)N[C@@H](CC(C)C)C(N)=O` ({X10-βAla}-NNYTSLIHSLIEESQNQQEKNEQELL-NH2), for which the EC50 in data set [2] amounted to 0.369 µM; in data set [5] it was 0.498 µM. In addition, in data set [3], the selectivity ratio was more than 68. In data set [4], this compound registered a CC50 at 96 h of more than 25 µM.
